This excerpt belongs to a sample that is enriched for hits.
MMP-13 inhibitor – inhibitors of human MMP13. MMP-13 fTHP FRET cleavage, Mca fluorescence. P45452. inhibition, % at 4 µM. 65,000 compounds, 0.07% hits. AID 570;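 active means inhibition above the mean of compound-free control plate wells plus 3 SD, cut at about 14% in these data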;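 further: 0% = DMSO wells and 100% = wells with reference MMP-13 inhibitor after basal subtraction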
Candida biofilm – kills Candida albicans biofilms | inhibition, % at 6 µM | C. albicans biofilm + clotrimazole, Alamar Blue | AID 834 | 85,000 compounds, 0.14% hits;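 active means inhibition above 20%; inactive means inhibition below 20%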;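 further: preformed 24 hr biofilms exposed to compound for 48 hr; 0% = biofilm without compound and 100% = blank killed by clotrimazole plus chlorhexidine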
D1 mod – allosterically modulates the human D1 dopamine receptor; P21728; HEK293 D1, CRE-luciferase, dopamine EC30 potentiation; actives deviate in either direction; B-score at 10 µM; 58,000 compounds, 5.9% hits; AID 641;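 active means luminescence count or its row- and column-corrected plate score outside the 99.7% band of the plate's sample wells, on either side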
hDAT+cocaine – changed human dopamine transporter uptake under cocaine IC80; LLC-PK1 hDAT cells, [14C]-dopamine uptake with cocaine IC80; actives deviate in either direction; B-score at 10 µM; 110,000 compounds, 1.3% hits; AID 449768;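 active means Z score or B-score, a plate-position-corrected score, falls beyond the plate's 99.7% confidence bounds, in either direction; inactive means both scores lie inside the 99.7% bounds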;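 further: scored against the spread of the other compound wells on the same plate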
Target sequence (Q01959 whole entry, looked up): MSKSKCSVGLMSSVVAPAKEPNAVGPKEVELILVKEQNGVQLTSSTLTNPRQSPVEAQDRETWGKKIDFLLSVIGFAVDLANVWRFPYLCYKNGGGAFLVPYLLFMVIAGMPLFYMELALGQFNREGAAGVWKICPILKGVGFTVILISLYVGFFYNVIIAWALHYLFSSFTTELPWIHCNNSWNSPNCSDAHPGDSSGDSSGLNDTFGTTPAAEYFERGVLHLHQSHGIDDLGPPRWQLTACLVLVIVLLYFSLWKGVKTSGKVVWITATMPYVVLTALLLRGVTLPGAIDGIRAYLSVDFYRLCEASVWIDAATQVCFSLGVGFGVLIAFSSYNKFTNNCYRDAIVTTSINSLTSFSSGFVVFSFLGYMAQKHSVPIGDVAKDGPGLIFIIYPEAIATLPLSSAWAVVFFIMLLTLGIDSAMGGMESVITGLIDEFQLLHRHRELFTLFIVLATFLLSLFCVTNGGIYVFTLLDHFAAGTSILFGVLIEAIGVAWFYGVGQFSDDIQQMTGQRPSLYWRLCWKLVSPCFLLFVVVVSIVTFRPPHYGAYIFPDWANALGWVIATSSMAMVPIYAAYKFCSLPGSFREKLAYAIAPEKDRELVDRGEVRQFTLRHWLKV
AP complement – orthogonal test for alternative complement pathway inhibitors. 62,000 compounds, 0.08% hits. Human serum alternative complement pathway, LPS-coated ELISA, C3 deposition; tested in compound mixtures. inhibition, % at 5 µM;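 active means inhibition above 30% in each of the two pooled mixtures holding the compound, so the lower value exceeds 30%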;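 further: 0% = serum in Mg-EGTA without compound and 100% = EDTA serum blank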
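Assay system: human serum alternative complement pathway, C3 deposition on LPS-coated wells; Dosing: 5 µM per compound in ten-compound mixtures; Detection: Anti-C3 ELISA, OD 450 nm; Buffer or medium: Mg2+-EGTA GVB++ buffer containing human serum at 1:15 dilution; Timing: 1 h at 37 °C; Replication: two different pools per compound.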
* marks the source's active call; other numbers are inactive results; i = inactive; . = no result shown; ! = not active in a repeat.

SMILES | MMP-13 inhibitor | Candida biofilm | D1 mod | hDAT+cocaine | AP complement
CC1CCC(NC(=O)N(CCCl)N=O)CC1 (stereo unspecified) | . | . | . | -1.1 | .
CCNc1nc(NC(C)C)nc(Oc2ccc(/C=N/O)cc2)n1 | . | -3 | . | 1.3 | .
c1coc(CNc2nc(N3CCCCC3)nc3ccccc23)c1 | -41 | 4 | -3.7* | -0.04 | 23
c1coc(CNc2nc3nonc3nc2NCc2ccco2)c1 | 0 | 11 | -0.84 | -0.91 | -17
CC(Sc1nnnn1C)C(=O)Nc1ccc(N2CCOCC2)cc1 (stereo unspecified) | -2 | 10 | . | -7.8* | 10
CC(C)OC(=O)c1c(N)sc2c1CCCC2 | 1 | 5 | 11* | . | 27
CC1(C)C2(C#N)C(N)=NC3(OCCO3)C12C#N (stereo unspecified) | . | 11 | . | 0.35 | .
CCC(=O)c1ccc(OCC(O)CN2CCN(C(c3ccccc3)c3ccccc3)CC2)cc1 (stereo unspecified) | . | 14 | . | 2.2 | .
O=C1CSC(c2cn(-c3ccccc3)nc2-c2cccs2)N1CC1CCCO1 (stereo unspecified) | -3 | 5 | -0.038 | 2.7* | 16
O=C(Nc1ccc(N2CCCCC2)cc1)c1ccccc1 | -1 | . | -4.8* | -0.19 | 11
COc1cc2c(C(=O)NCc3ccc(C)o3)cn(CC(C)C)c(=O)c2cc1OC | -9 | 3 | -0.00059 | 0.25 | 18
CCOc1c(C)cc(-c2ncccc2O)cc1C | -63 | 7 | -0.92 | -7.9*! | 13
Cc1ccc(N(C(C)C(=O)O)S(=O)(=O)c2cccnc2)cc1 (stereo unspecified) | 1 | 24* | 0.048 | -0.048 | 11
CN(C)c1ccc(C(=O)OCc2ccccc2)cc1 | . | 43* | . | 0.57 | .
COc1ccc(CN2CCn3ncc(C(=O)Nc4cc(C)cc(C)c4)c3C2=O)cc1 | . | 6 | . | -0.042 | .
O=C(CSc1nnc2c(n1)[nH]c1ccc(F)cc12)OCc1ccccc1 | 5 | 4 | -0.63 | -8.6* | 1
CCCCNc1ncnc2c1cnn2-c1ccc(Cl)cc1 | -5 | 6 | -2 | 1.9 | 10
Cc1cc2c(C)cc(=O)oc2c2c1NCCC2 | i | 3 | 0.83 | -0.11 | 15
CCOc1cccc(C=Nc2cc(C)cc(C)c2O)c1O | -6 | 2 | -3.8* | 0.59 | 1
Cc1cccc(CN2C[C@]34CC[C@@H](C[C@@H]3S2(=O)=O)O4)c1 | . | . | . | -0.054 | .
O=C1CC2(CCCC2)Oc2ccc(F)cc21 | . | . | . | 0.67 | .
COc1cccc(-c2nc(-c3ccccn3)no2)c1 | . | -4 | . | 1.1 | .
CCOC(=O)c1c(C)c(C(=O)NCc2cccs2)c(C)n1CC | -2 | 13 | 3.5 | 2.8* | 15
CCOc1nc(NCc2ccco2)nc(Nc2ccccc2F)n1 | . | 7 | . | 0.39 | .
Cc1nc(-c2cccc(NS(=O)(=O)c3cccc4ccccc34)c2)cs1 | . | -2 | . | 3.5* | .
SMILES | MMP-13 inhibitor | Candida biofilm | D1 mod | hDAT+cocaine | AP complement
CCOC(=O)N1CCN(C(=O)c2oc3ccc(S(=O)(=O)N4CCCCC4)cc3c2C)CC1 | 3 | 2 | 1.1 | 3* | 11
Nc1c(C(=O)c2ccccc2)sc2snc(SCC(=O)c3ccccc3)c12 | . | . | . | 1.1 | .
COC(=O)CCC(=O)OC1(C)C(=O)C=C2C=C(C3CC3)N(Cc3ccccc3)C=C2C1=O (stereo unspecified) | . | . | . | -2.3* | .
O=C(Nc1ccc(S(=O)(=O)N2CCc3ccccc32)cc1)c1ccco1 | -2 | . | -4.9* | -0.69 | 11
O=C(c1ccc2c(c1)N(Cc1ccccc1)C(=O)c1ccccc1S2)N1CCCC1 | . | 10 | . | 3.3* | .
O=C(CSc1nnc(-c2ccco2)n1-c1ccccc1)N1CCN(C(=O)c2ccco2)CC1 | 4 | 6 | -0.068 | 0.0025 | 6
CCC(C)(C(=O)NC1CCCCC1)N(Cc1ccco1)C(=O)Cc1cccs1 (stereo unspecified) | . | 7 | . | -1.1 | .
N=c1c2c(n(Cc3ccc(Cl)cc3)c3c1CCC3)CCC2 | 2 | 6 | -3.5 | -6.7* | 13
CCOC(=O)CSCC(=O)Nc1c(C(=O)C2CC2)oc2ccccc12 | . | 3 | . | 0.0065 | .
CC(NCc1ccc(N(C)C)cc1)C1CC2CCC1C2 (stereo unspecified) | . | 0 | . | 0.044 | .
O=C(/C=C/c1ccc(O)c(O)c1)O[C@H](Cc1ccc(O)c(O)c1)C(=O)O | . | . | . | -1.3 | .
O=C1OCCC1Sc1nnc(-c2ccc3c(c2)OCO3)n1-c1ccccc1 (stereo unspecified) | 2 | -1 | -3.8* | 0.53 | 16
c1ccc(-c2noc(-c3ccc4c(c3)OCO4)n2)nc1 | 0 | 1 | -8.3* | 0.32 | 8
Cc1nc2c(-c3ccc(F)cc3)c(C)nn2c(C)c1CCC(=O)NC(C)CCc1ccco1 (stereo unspecified) | -8 | 0 | -3.3* | 1.2 | 12
O=C(O)c1cccc(NC(=S)NC(=O)C(c2ccccc2)c2ccccc2)c1 | . | . | . | 1.9 | .
N#CC1=C(N)Oc2n[nH]c(-c3ccc(F)cc3)c2C1c1cccnc1 (stereo unspecified) | -1 | 10 | 4.8* | 0.49 | 8
c1ccc(Nc2nc(N3CCCC3)nc(N3CCOCC3)n2)cc1 | . | . | . | -0.0053 | .
CN(C)S(=O)(=O)c1cccc(C(=O)Nc2cc(Cl)ccc2O)c1 | 8 | -1 | 0.11 | 0.33 | 7
Cc1cc(NC(=O)CSc2nc3ccccc3c(=O)n2Cc2ccccc2)no1 | -5 | 2 | 3 | -8.2* | -3
Cc1ccc(C(C(=O)NCc2ccco2)N(CCc2ccccc2)C(=O)Cn2nnc3ccccc32)o1 (stereo unspecified) | -1 | 4 | -4.3* | . | -2
O=C(C1CCCCC1)N1CCCC(c2nc3c(nnn3Cc3ccccc3)c(=O)[nH]2)C1 (stereo unspecified) | -1 | 4 | . | 2.4* | 1
O=C(Nc1ccccc1)c1ccc(NCc2cccnc2)c(S(=O)(=O)N2CCOCC2)c1 | 6 | 3 | -0.12 | -8* | -4
CCCCn1nc2cc(C(=O)NCC3CC3)ccc2c1OCC | . | . | . | -0.079 | .
COc1ccc2c(=O)c(-c3ccc4c(c3)OCO4)coc2c1 | . | . | . | 0.15 | .
CCOC(=O)Cc1csc(NC(=O)c2c(-c3c(F)cccc3Cl)noc2C)n1 | -10 | 9 | -0.7 | 4.3* | 13
SMILES | MMP-13 inhibitor | Candida biofilm | D1 mod | hDAT+cocaine | AP complement
Cc1ccc(C(C)C)c(OCCNc2nc3c(c(=O)n(C)c(=O)n3C)n2C)c1 | -1 | -7 | -1.3 | . | .
CC1(C)CC(=O)C2=C(C1)N(c1cccc(O)c1)C1=C(C2)C(=O)CC(C)(C)C1 | -27 | 6 | 5.6* | -0.63 | 16
NC(=O)c1ccccc1Nc1nc(NCCO)nc(N2CCCC2)n1 | . | . | . | 0.82 | .
COc1cc(/C=C/c2cc(OC(C)=O)c3ccccc3n2)c(OC(C)=O)c([N+](=O)[O-])c1 | . | -1 | . | -0.076 | .
COC(=O)Nc1nc2c(s1)CCCC2 | 3 | 4 | 0.29 | -0.54 | 19
CC(C)(C)N1[C@@H](CC(=O)O)c2cc(C(F)(F)F)ccc2S1(=O)=O | . | . | . | -0.081 | .
CC(C)(C)c1ccc(-c2nc(-c3ccncc3)no2)cc1 | 8 | 1 | -0.48 | -0.18 | 30

Source: PubChem BioAssay (several laboratories)
